According to ChEMBL document CHEMBL4257543, “Structural optimization and antibacterial evaluation of rhodomyrtosone B analogues against MRSA strains” (Medchemcomm, 2018):
Values after ≈ are worked out from the molar mass of the structure shown. Active and inactive are the calls of the source. No cut-off for these calls is given here.

Legend:
[1] = system: Staphylococcus aureus; assay: Antibacterial activity against Staphylococcus aureus ATCC 6538 by micro dilution susceptibility test; type: functional
Method in brief: (§1)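 Microbroth dilution MIC in Mueller–Hinton broth following CLSI guidelines, vancomycin as positive control; resazurin added as visible growth indicator. Assays run at least in triplicate.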

[2] = system: Staphylococcus aureus; assay: Antibacterial activity against Staphylococcus aureus CMCC 26003 by micro dilution susceptibility test; type: functional; method in brief: as §1
[3] = system: Staphylococcus aureus; assay: Antibacterial activity against methicillin-resistant Staphylococcus aureus JCSC 2172 by micro dilution susceptibility test; type: functional; method in brief: as §1
[4] = system: Staphylococcus aureus; assay: Antibacterial activity against methicillin-resistant Staphylococcus aureus JCSC 4469 by micro dilution susceptibility test; type: functional; method in brief: as §1
[5] = system: Staphylococcus aureus; assay: Antibacterial activity against methicillin-resistant Staphylococcus aureus NCTC 10442 by micro dilution susceptibility test; type: functional; method in brief: as §1
[6] = system: Staphylococcus aureus; assay: Antibacterial activity against methicillin-resistant Staphylococcus aureus N315 by micro dilution susceptibility test; type: functional; method in brief: as §1
[7] = system: Bacillus cereus; assay: Antibacterial activity against Bacillus cereus ATCC 10876 by micro dilution susceptibility test; type: functional
Method in brief: (§2)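 Microbroth dilution MIC in Mueller–Hinton broth following CLSI guidelines, with vancomycin as positive control; assays run at least in triplicate.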

[8] = system: Paenibacillus polymyxa; assay: Antibacterial activity against Bacillus polymyxa GIM 1.467 by micro dilution susceptibility test; type: functional; method in brief: as §2
[9] = system: Paenibacillus polymyxa; assay: Antibacterial activity against Bacillus polymyxa ATCC 842 by micro dilution susceptibility test; type: functional; method in brief: as §2
[10] = system: Shigella dysenteriae; assay: Antibacterial activity against Shigella dysenteriae CMCC 51252 by micro dilution susceptibility test; type: functional; method in brief: as §1
[11] = system: Candida albicans; assay: Antibacterial activity against Candida albicans ATCC 10231 by micro dilution susceptibility test; type: functional; method in brief: as §2
[12] = system: Staphylococcus aureus; assay: Selectivity ratio of MIC for methicillin-resistant Staphylococcus aureus JCSC 4744 to MIC for methicillin-resistant Staphylococcus aureus JCSC 4788; type: functional
[13] = system: Staphylococcus aureus; assay: Selectivity ratio of MIC for methicillin-resistant Staphylococcus aureus 85/2082 to MIC for methicillin-resistant Staphylococcus aureus JCSC 4788; type: functional
[14] = Selectivity ratio of IC50 for mouse RAW264.7 cells to MIC for methicillin-resistant Staphylococcus aureus JCSC 4788; type: toxicity
Method in brief: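 Ratio of 24 h MTT cytotoxicity IC50 (compound 1.5625–100 μg mL−1, 0.5% DMSO control) to MIC against MRSA JCSC 4788 from CLSI microbroth dilution in MHB; IC50 values expressed as mean ± SD.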

[15] = system: Staphylococcus aureus; assay: Bactericidal activity against methicillin-resistant Staphylococcus aureus JCSC 4788 assessed as bacterial killing at 2 MIC measured within 2 hrs by time kill assay relative to control; type: functional
Method in brief: (§3)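 Time-kill per CLSI: overnight MRSA JCSC 4788 adjusted in 0.85% NaCl to 10^6–10^7 CFU mL−1 and exposed to 0.5×, 1×, 2× and 4× MIC at 35 °C, vancomycin as comparator. Viable plate counts at 0.5, 2, 4, 8 and 24 h; two independent experiments.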

[16] = system: Staphylococcus aureus; assay: Bactericidal activity against methicillin-resistant Staphylococcus aureus JCSC 4788 assessed as bacterial killing at 4 MIC measured within 0.5 hrs by time kill assay relative to control; type: functional; method in brief: as §3
[17] = system: Staphylococcus aureus; assay: Induction of membrane disruption in methicillin-resistant Staphylococcus aureus JCSC 4788 assessed as increase in fluorescence intensity at MIC measured after 3 hrs by SYTOX green dye based fluorescence assay; type: functional, organism-based
Method in brief: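 Exponential-phase MRSA JCSC 4788 washed and set to OD620 0.4 in 0.85% NaCl, exposed to serial compound concentrations for 3 h, then 3 μM SYTOX Green for 20 min. Fluorescence read at ex 504/em 523 nm with melittin as positive control and vancomycin as comparator; mean ± SD, n = 3.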

[18] = system: Staphylococcus aureus; assay: Antibacterial activity against methicillin-resistant Staphylococcus aureus JCSC 4788 in Balb/c mouse skin infection model assessed as reduction in skin ulcer formation at 40 ug administered as single dose via intradermal route measured 3 to 8 days post-infection; type: functional, organism-based
Method in brief: (§4)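 Female BALB/c mice (18–20 g) injected intradermally in abdominal skin with 0.1 mL of MRSA JCSC 4788 (1×10^8 CFU) mixed with a single 40 μg dose in DMSO; DMSO-vehicle controls. Body weight and lesion size recorded daily for 11 days, ulcers imaged at 3 and 8 days; n = 6, mean ± SD.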

[19] = system: Staphylococcus aureus; assay: Antibacterial activity against methicillin-resistant Staphylococcus aureus JCSC 4788 in Balb/c mouse skin infection model assessed as reduction in infection-induced morbidity by measuring increase in body weight at 40 ug administered as single dose via intradermal route measured daily for 11 days; type: functional, organism-based; method in brief: as §4
[20] = system: Staphylococcus aureus; assay: Antibacterial activity against methicillin-resistant Staphylococcus aureus JCSC 4788 in Balb/c mouse skin infection model assessed as reduction in infection-induced morbidity by measuring decrease in wound size at 40 ug administered as single dose via intradermal route measured daily for 11 days; type: functional, organism-based; method in brief: as §4

`CCCCCCCC(=O)c1c(O)cc(O)c2c1OC1=C(C(=O)C(C)(C)C(=O)C1(C)C)C2CC(C)C` (stereo not given) showed an MIC [1] of 0.25 µg/mL (≈ 0.516 µM), an MIC [2] of 0.25 µg/mL (≈ 0.516 µM) and an MIC [3] of 0.25 µg/mL (≈ 0.516 µM). For the same compound, the MIC [4] was 0.25 µg/mL (≈ 0.516 µM), the MIC [5] was 0.5 µg/mL (≈ 1.03 µM) and the MIC [6] was 0.25 µg/mL (≈ 0.516 µM). The MIC [7] was 0.5 µg/mL (≈ 1.03 µM), the MIC [8] was greater than 32 µg/mL and the MIC [9] was greater than 32 µg/mL. The MIC [10] was greater than 32 µg/mL, the MIC [11] was greater than 32 µg/mL and the Selectivity ratio [12] was 0.5 - 2. For the same compound, the Selectivity ratio [13] was 0.5 - 2, the Selectivity ratio [14] was 22.4 and the Activity [15] was greater than 90%. For the same compound, the Activity [16] was greater than 90%, the Activity [17] was “Active” and the Activity [18] was “Active”. For the same compound, the Activity [19] was “Active” and the Activity [20] was “Active”.
